# Source: PubChem BioAssay (several laboratories)
# Sampled rows, rich in hits. Any-hit rate of the full collection: about 2.4%.
# FID counter = compounds displacing fluorescent DNA intercalator, primary screen, artefact control for HCV NS3 helicase inhibitor project, biochemical, FID fluorescence. inhibition, % at 7.9 µM. DNA fluorescent intercalator displacement. 290,000 tested, 0.17% active; in the data active means inhibition above about 37%;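 further: higher means more ethidium bromide displaced from hairpin DNA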
# UBC13 polyUb = UBC13 polyubiquitin chain formation inhibitors, primary screen, biochemical, TR-FRET, uHTS. inhibition, % at 20 µM. 330,000 tested, 0.47% active; in the data active means inhibition above about 45%, passing the limit was not always enough; inconclusive means no clear call, values can overlap the other calls
# TMEM16A act = TMEM16A chloride channel activators or potentiators, primary screen, cell-based, HTS; Anoctamin-1 (Mus musculus), Q8BHY3; HEK293 TMEM16A/YFP-H148Q/I152L, iodide quench fluorescence; hits give low values; B-score at 10 µM; 340,000 tested, 0.3% active; AID 623877, 2012;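 active means fluorescence-ratio B-score plate-corrected deviation score at least 3 library SD below zero, with starting fluorescence score within 5 deviations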;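 further: channel opened by trigger with iodide after compound preincubation; score built on the fluorescence ratio of max minus min over baseline; more negative score means more quench and so TMEM16A activation or potentiation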
# Apaf1 inhib = inhibitors of human Apaf-1 apoptosome, primary screen, biochemical, DEVD-Rh110 fluorescence, uHTS. Apoptotic protease-activating factor 1 (Homo sapiens), O14727. reconstituted apoptosome caspase-3 activity. inhibition, % at 20 µM. 330,000 tested, 0.71% active; active means inhibition of at least 40% at 20 µM
# Target sequence (O14727 whole entry, looked up): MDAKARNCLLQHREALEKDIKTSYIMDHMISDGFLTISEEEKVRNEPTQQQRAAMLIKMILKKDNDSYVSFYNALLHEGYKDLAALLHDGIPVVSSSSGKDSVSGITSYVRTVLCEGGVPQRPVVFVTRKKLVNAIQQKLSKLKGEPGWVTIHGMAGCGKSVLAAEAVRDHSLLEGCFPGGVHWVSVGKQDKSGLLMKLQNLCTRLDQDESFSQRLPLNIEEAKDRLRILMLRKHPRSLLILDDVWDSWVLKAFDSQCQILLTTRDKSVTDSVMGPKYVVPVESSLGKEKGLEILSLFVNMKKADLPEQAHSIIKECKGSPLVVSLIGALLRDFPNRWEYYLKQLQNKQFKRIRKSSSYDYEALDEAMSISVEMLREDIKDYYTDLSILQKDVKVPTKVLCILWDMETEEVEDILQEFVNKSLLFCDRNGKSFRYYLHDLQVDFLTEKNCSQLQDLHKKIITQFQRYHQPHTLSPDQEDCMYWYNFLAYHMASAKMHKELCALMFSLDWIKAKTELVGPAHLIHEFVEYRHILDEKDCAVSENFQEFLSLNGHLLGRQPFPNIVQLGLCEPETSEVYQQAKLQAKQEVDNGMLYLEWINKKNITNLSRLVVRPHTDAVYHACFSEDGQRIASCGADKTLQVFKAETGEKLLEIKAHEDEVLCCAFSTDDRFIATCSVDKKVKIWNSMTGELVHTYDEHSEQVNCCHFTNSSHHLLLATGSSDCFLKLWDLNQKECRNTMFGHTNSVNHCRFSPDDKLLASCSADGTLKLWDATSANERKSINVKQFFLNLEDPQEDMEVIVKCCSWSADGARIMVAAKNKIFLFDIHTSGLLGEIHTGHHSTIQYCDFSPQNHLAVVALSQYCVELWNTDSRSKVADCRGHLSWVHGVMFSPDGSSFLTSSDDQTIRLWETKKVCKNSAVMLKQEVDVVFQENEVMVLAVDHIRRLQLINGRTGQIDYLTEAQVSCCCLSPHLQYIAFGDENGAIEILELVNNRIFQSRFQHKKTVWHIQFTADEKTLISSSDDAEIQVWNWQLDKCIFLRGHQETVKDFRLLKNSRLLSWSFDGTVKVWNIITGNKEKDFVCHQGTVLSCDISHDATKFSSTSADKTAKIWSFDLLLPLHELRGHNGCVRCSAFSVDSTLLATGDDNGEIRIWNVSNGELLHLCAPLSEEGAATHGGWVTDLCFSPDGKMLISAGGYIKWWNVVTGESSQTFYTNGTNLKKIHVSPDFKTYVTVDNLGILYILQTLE
#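 System – cell-free apoptosome with Apaf-1, procaspase-3 and caspase-9 · Buffer or medium – pH 7.5 Hepes buffer with CHAPS, BSA, DTT · Also added – cytochrome c with DEVD-Rh110 · Times – 30 min compound preincubation, 50 min activation, room temperature · Technique – Rh110 fluorescence intensity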
# ANO1 block = TMEM16A chloride channel inhibitors, primary screen, cell-based, HTS. Anoctamin-1 (Mus musculus), Q8BHY3. HEK293 TMEM16A/YFP iodide influx fluorescence, ionomycin. normalized B-score (activity score, 25-100; higher = stronger inhibition) at 10 µM. 310,000 tested, 1.2% active. AID 588511, 2011;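 active means ratio plate-corrected score three or more library SD toward inhibition, starting fluorescence score within five deviations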;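 further: score derived from kinetic fluorescence span divided by baseline fluorescence per well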
# Apaf-1 inh conf2 = Apaf-1 inhibitors, single-dose retest, confirmation, biochemical, fluorescence, DEVD-Rh110, 20 µM; shares compounds with Apaf1 inhib; reconstituted apoptosome, caspase-3 DEVD-Rh110 fluorescence; inhibition, % at 20 µM; 1,800 tested, 25% active; AID 504614, 2011;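 active means mean inhibition of at least 40% at 20 µM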
# Rh110 quench = Rh110 fluorescence interference by putative Apaf-1 inhibitors, confirmation, artefact control for Apaf-1 inhibitor project, biochemical, 20 µM | 1,800 tested, under 10 active | quenched caspase reaction | activation (fluorescence interference), % at 20 µM | shares compounds with Apaf1 inhib;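 active means signal rise of 40% or more at 20 µM, treated as a fluorescence artifact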
# Apaf1 inh interf = fluorescence interference of Apaf-1 inhibitor hits, dose response, artefact control for Apaf-1 inhibitor project; shares compounds with Apaf1 inhib; fluorescence interference counterscreen, Apaf-1 assay format; IC50, µM; 460 tested, under 10 active; call rule not given here
# Hits are given with their value; 0 = inactive; ? = inconclusive; - = no result given.
SMILES,FID counter,UBC13 polyUb,TMEM16A act,Apaf1 inhib,ANO1 block,Apaf-1 inh conf2,Rh110 quench,others
O=C(N/N=C/c1ccccc1F)NC12CC3CC(CC(C3)C1)C2,0,0,0,0,0,-,-,
CC1(C)NC(=O)N(CC(O)COc2ccccc2C(=O)Nc2ccccc2)C1=O (stereo not drawn),0,0,0,0,0,-,-,
Cc1c(CCOC(=O)c2cc([N+](=O)[O-])cc([N+](=O)[O-])c2)sc[n+]1CC(=O)c1ccc(Br)cc1,0,0,0,0,0,-,-,
COc1ccc(CC(=O)N(C)CC(=O)Nc2ccccc2C(F)(F)F)cc1S(=O)(=O)N1CCOCC1,-,0,0,46,0,0,0,
Cc1cc2ccccc2n1CCNC(=O)C1CCCCC1,0,0,0,44,0,0,0,
CC1CCN(C2=C(NS(=O)(=O)c3ccccc3)C(=O)c3ccccc3C2=O)CC1,0,0,0,60.0,0,0,0,
COc1cccc2c1C(=O)c1ccc3ccccc3c1C2=O,0,0,0,72,0,0,0,
COCCn1c(SCc2ccc(C(=O)OC)o2)nc2ccccc2c1=O,0,0,0,0,0,-,-,
COc1ccc(OC)c2sc(N(CCCN(C)C)C(=O)CCS(=O)(=O)c3ccccc3)nc12,-,0,0,0,0,-,-,
O=C1C(Nc2ccccc2)=C(N2CCCCC2)C(=O)c2ccccc21,0,0,0,93.1,0,89.9,0,Apaf1 inh interf=0
O=C(/C=C/c1ccc(O)cc1)c1ccc(NC2=C(N3CCCCC3)C(=O)c3ccccc3C2=O)cc1,0,0,0,76.0,0,95.0,0,Apaf1 inh interf=0
O=C(/C=C/c1ccc(-c2ccccc2[N+](=O)[O-])o1)c1ccc(Br)cc1,0,0,0,48.8,0,0,0,
COCCOc1cc(NCc2ccccc2)c2ncn(C(C)C)c2c1,-,0,0,68.1,-,0,0,
CCOc1cc(NCc2ccccc2)c2ncn(C(C)C)c2c1,-,0,0,41.7,-,53.8,0,Apaf1 inh interf=0
COc1cccc(NCc2ccc([N+](=O)[O-])s2)c1,0,0,0,0,0,-,-,
COc1ccc(CN(C)C(=O)c2ccc(OCC(=O)Nc3cccc(C(F)(F)F)c3)c(OC)c2)c(OC)c1,-,0,0,44.9,100,0,0,
CCOC(=O)c1c(S(=O)(=O)NCC(=O)Nc2cccc(C)n2)c(C)n(C)c1C,0,0,0,0,0,-,-,
Cc1c(C(=O)N(CCc2ccccc2)Cc2ccccc2)cccc1[N+](=O)[O-],0,0,0,41,0,0,0,
Cn1c2c(c3cc([N+](=O)[O-])ccc31)CCCC2,0,0,0,0,0,-,-,
CS(=O)(=O)c1cccc(C(=O)OCC(=O)c2ccc3c(c2)OCCO3)c1,-,0,0,0,-,-,-,
CC(=O)c1ccc2c(c1)C1C=CCC1C(C(=O)O)N2 (stereo not drawn),0,0,0,0,-,-,-,
O=[N+]([O-])c1ncccc1OCc1ccccc1Br,0,0,0,0,0,-,-,
CCOc1cccc2sc(N(CCCN(C)C)C(=O)c3ccc(S(=O)(=O)N(C)CC4CCCO4)cc3)nc12 (stereo not drawn),0,0,0,0,0,-,-,
Cc1ccccc1N=Cc1cccc(O)c1O,0,0,0,74,0,0,0,
COc1ccc(CCNC(=O)C(=O)N/N=C/c2cccs2)cc1OC,0,0,0,0,0,-,-,
SMILES,FID counter,UBC13 polyUb,TMEM16A act,Apaf1 inhib,ANO1 block,Apaf-1 inh conf2,Rh110 quench,others
COc1ccc(N/C=C2\CCc3ccccc3C2=O)cc1,0,0,0,79.2,0,0,0,
Cc1cccc(C(=O)NC2C(=O)NNC2c2ccc(Cl)cc2)c1 (stereo not drawn),0,0,0,54,0,0,0,
COc1ccc(OC)c2c1C(=O)c1ccccc1C2=O,0,0,-,63,0,0,0,
N#Cc1ccccc1S(=O)(=O)N1CCN(C(=O)C2CC(=O)N(c3ccc4c(c3)OCCO4)C2)CC1 (stereo not drawn),-,0,0,0,-,-,-,
C#CCN(Cc1ccccc1)S(=O)(=O)C=C,-,0,-,0,-,-,-,
CCN1CCN(CCc2nc3cc(NC(=O)COc4ccccc4)ccc3n2C)CC1,0,0,0,51,0,0,0,
O=C(O)C1CC2C3CC(C(=O)O)C(C3)C2C1 (stereo not drawn),-,-,0,-,-,-,-,
CC1CCN(S(=O)(=O)c2ccc3c4c2CC(=O)N4CC(C)S3)CC1 (stereo not drawn),0,0,0,94.4,0,86.5,0,Apaf1 inh interf=0
O=C(CSc1nncs1)N1c2ccccc2Sc2ccccc21,0,0,0,0,0,-,-,
O=C(NC1(O)C(=O)c2ccccc2C1=O)c1ccc(C(F)(F)F)cc1,0,0,0,96.3,0,98.3,0,Apaf1 inh interf=0
O=C(Oc1ccc[nH]c1=O)c1cc([N+](=O)[O-])cc([N+](=O)[O-])c1,0,0,0,93.4,0,0,0,
CCCC(=O)OCCNc1cc(SCc2ccco2)c2nonc2c1[N+](=O)[O-],0,0,0,57.1,0,0,0,
CC(=O)c1ccc2c(c1)C1C=CCC1C(c1ccncc1)N2 (stereo not drawn),0,0,0,59.6,0,0,0,
CCN(CC)CCOC(=O)c1ccc(NC(=O)CCCN2C(=O)S/C(=C/c3ccc(OC)cc3)C2=S)cc1,0,0,0,44,0,0,0,
CC(Nc1cccc2ccccc12)C(=O)N/N=C/c1ccccn1 (stereo not drawn),0,0,0,95,0,0,0,
Oc1ccc(C=Nc2cccc3ccccc23)c(O)c1,0,0,0,81,0,0,0,
COc1ccc(N)c2c1C(=O)c1ccccc1C2=O,0,-,0,-,0,-,-,
O=S(=O)(NCC(c1ccccc1)N1CCNCC1)c1ccc(Cl)cc1 (stereo not drawn),0,0,0,42.8,0,0,0,
O=C(Nc1ccc(S(=O)(=O)N2CCOCC2)cc1)c1ccc(S(=O)(=O)N2CCOCC2)cc1,0,0,0,0,0,-,-,
c1ccc2[nH]c(NCCCN3CCOCC3)nc2c1,0,0,0,0,0,-,-,
